Experimental data gathered from unrelated publications.
Protocols differ between the studies behind these lines.

NCC(=O)Nc1ccc(-n2nc(C(F)(F)F)cc2-c2ccc3c(ccc4ccccc43)c2)cc1  Tmax (mouse, plasma; oral, 80 mg/kg, single dose): 10 h
CC[C@H](C)[C@H](NC(=O)[C@H](CC(C)C)NC(=O)[C@H](Cc1c[nH]c2ccccc12)NC(=O)[C@H](CCC(N)=O)NC(=O)[C@@H](NC(=O)[C@H](Cc1ccccc1)NC(=O)[C@H](C)NC(=O)[C@H](CCCCNC(=O)COCCOCCNC(=O)COCCOCCNC(=O)CC[C@H](NC(=O)CCCCCCCCCCCCCCCCCCC(=O)O)C(=O)O)NC(=O)[C@H](CCC(N)=O)NC(=O)[C@H](C)NC(=O)[C@@H](NC(=O)[C@H](CCCCN)NC(=O)[C@H](CC(=O)O)NC(=O)[C@H](CC(C)C)NC(=O)C(C)(C)NC(=O)[C@@H](NC(=O)[C@H](CO)NC(=O)[C@H](Cc1ccc(O)cc1)NC(=O)[C@H](CC(=O)O)NC(=O)[C@H](CO)NC(=O)[C@@H](NC(=O)[C@H](Cc1ccccc1)NC(=O)[C@@H](NC(=O)CNC(=O)[C@H](CCC(=O)O)NC(=O)C(C)(C)NC(=O)[C@@H](N)Cc1ccc(O)cc1)[C@@H](C)O)[C@@H](C)O)[C@@H](C)CC)[C@@H](C)CC)C(C)C)C(=O)N[C@@H](C)C(=O)NCC(=O)NCC(=O)N1CCC[C@H]1C(=O)N[C@@H](CO)C(=O)N[C@@H](CO)C(=O)NCC(=O)N[C@@H](C)C(=O)N1CCC[C@H]1C(=O)N1CCC[C@H]1C(=O)N1CCC[C@H]1C(=O)N[C@@H](CO)C(N)=O  Cmax (human, plasma; subcutaneous, 4.5 mg, multiple doses, healthy volunteers): 884 ng/mL
COc1ccc2[nH]cc(CCNc3nccc(Nc4cccc5c4ccn5C)n3)c2c1  Tmax (mouse, plasma; intravenous, 9.5 mg/kg): 0.08 h
c1cc([C@H]2CC[C@]3(CC2)OO[C@]2(O3)C3CC4CC(C3)CC2C4)ccc1OCCN1CCOCC1  Cmax (human, plasma; oral, 200 mg, patients): 339 ng/mL
CC(=C/C=C/C(C)=C/C(=O)O)/C=C1\CCCc2ccccc21  Cmax (human, plasma; oral, 5 mg, single dose, fasted, healthy volunteers): 46.9 ng/mL
Cc1ccccc1C(=O)NN=Cc1ccc(O)c(Br)c1  Tmax (mouse, plasma; intraperitoneal, 0.8 mg/kg): 0.5 h
C[C@H]1O[C@@H](O[C@H]2[C@@H](O)C[C@H](O[C@H]3[C@@H](O)C[C@H](O[C@H]4CC[C@@]5(C)[C@H](CC[C@@H]6[C@@H]5C[C@@H](O)[C@]5(C)[C@@H](C7=CC(=O)OC7)CC[C@]65O)C4)O[C@@H]3C)O[C@@H]2C)C[C@H](O)[C@@H]1O  efflux ratio (Caco-2; 10 µM, 1 h, pH 7.4): 5.33
COc1ccc(C[C@@H]2NC(=O)[C@H]([C@@H](C)O)NC(=O)[C@@H]3[C@@H]4CCN3C(=O)[C@@H]3Cc5cn(c6ccc(F)cc56)CCCCCCN(Cc5ccc(cc5)CCNC(=O)[C@]5(C)CCCN5C2=O)C(=O)CCC(=O)N[C@@H](C)C(=O)N[C@H](CNC(=O)CCCCC[N+](C)(C)C)C(=O)N[C@@H](Cc2cccc(c2)CNC(=O)CO4)C(=O)N3)cc1  Cmax (human, plasma; oral, 200 mg, single dose): 7.84 nM
COc1cc2c(c(OC)c1OC)-c1ccc(OC)c(=O)cc1[C@@H](NC(C)=O)CC2  efflux ratio (Caco-2): 24.5
N=C(N)NCCC[C@@H](NC(=O)[C@@H](N)Cc1ccccc1)C(=O)N[C@@H](Cc1ccccc1)C(=O)N[C@@H](CCCCN)C(N)=O  Cmax (human, plasma; subcutaneous, 15 mg, multiple doses, once daily, patients): 726 ng/mL
C[C@]12CC[C@H](n3ccnc3)CC1=CC[C@@H]1[C@@H]2CC[C@]2(C)C(n3cnc4ccccc43)=CC[C@@H]12.Cl.Cl  Tmax (male CD-1 mouse, plasma; oral, 10 mg/kg): 17.3 h
N=c1c2c(-c3ccccc3)c(-c3ccccc3)n(Cc3ccccc3)c2ncn1[C@H]1CC[C@H](O)CC1  Vd (male cynomolgus monkey, plasma; intravenous, 0.5 mg/kg, single dose): 1.5 L/kg
C=C(C)[C@@H]1CC[C@]2(NCCN3CCS(=O)(=O)CC3)CC[C@]3(C)[C@H](CC[C@@H]4[C@@]5(C)CC=C(C6=CC[C@@](COc7ncccc7C#N)(C(=O)O)CC6)C(C)(C)[C@@H]5CC[C@]43C)[C@@H]12  Cmax (human, plasma; oral, 100 mg, single dose, fasted, tablet): 228 ng/mL
